The source of these data is ChEMBL document CHEMBL1268917, “Synthesis and biological evaluation of radio-iodinated benzimidazoles as SPECT imaging agents for NR2B subtype of NMDA receptor” (Bioorg Med Chem, 2010).

Data set [1] has as its target Glutamate receptor ionotropic, NMDA 2B (Rattus norvegicus) (UniProt Q00960). As to the kind of experiment: Binding affinity to NR2B receptor in rat cerebral cortex at 0.09 to 0.14 nM after 30 mins by autoradiography in presence of prazosin relative to control. In kind it is tissue-based. To be noted: tested as the 125I-labelled form. In outline: (§1)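 Rinsed three times 3 min in cold buffer with 1% BSA, dipped in cold water, air-dried, exposed to imaging plates; PSL per mm² in ROIs. Expressed as % control binding; at least triplicate slices from three rats.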

Data set [2] shares this target. As to the kind of experiment: Binding affinity to NR2B receptor in rat hippocampus at 0.09 to 0.14 nM after 30 mins by autoradiography in presence of prazosin relative to control. In kind it is tissue-based. As to conditions: tested as the 125I-labelled form. In outline: as §1
The target is the same in data set [3]. Kind of data set: Binding affinity to NR2B receptor in rat cerebellum at 0.09 to 0.14 nM after 30 mins by autoradiography in presence of prazosin relative to control. In kind it is tissue-based. To be noted: tested as the 125I-labelled form. In outline:
as §1

Data set [4] has the same target. As to the kind of experiment: Binding affinity to NR2B receptor in rat cerebral cortex at 0.09 to 0.14 nM after 30 mins by autoradiography in presence of DTG relative to control. To be noted: tested as the 125I-labelled form. It counts as tissue-based. An outline of the steps: as §1
The target is the same in data set [5]. As to the kind of experiment: Binding affinity to NR2B receptor in rat hippocampus at 0.09 to 0.14 nM after 30 mins by autoradiography in presence of DTG relative to control. It counts as tissue-based. As to conditions: tested as the 125I-labelled form. In outline: as §1
Data set [6] shares this target. Kind of data set: Binding affinity to NR2B receptor in rat cerebellum at 0.09 to 0.14 nM after 30 mins by autoradiography in presence of DTG relative to control. To be noted: tested as the 125I-labelled form. It counts as tissue-based. An outline of the steps: as §1
In data set [7] the target is Glutamate receptor ionotropic, NMDA 2B (Rattus norvegicus, UniProt Q00960). As to the kind of experiment: Displacement of [3H]ifenprodil from NR2B receptor in rat cortical synaptic membranes. In kind it is cell membranes, Membrane. Background: Loss of bound radioactivity is the signal in a displacement assay; it reports binding, not function.
Sequence of Glutamate receptor ionotropic, NMDA 2B (Q00960 whole entry): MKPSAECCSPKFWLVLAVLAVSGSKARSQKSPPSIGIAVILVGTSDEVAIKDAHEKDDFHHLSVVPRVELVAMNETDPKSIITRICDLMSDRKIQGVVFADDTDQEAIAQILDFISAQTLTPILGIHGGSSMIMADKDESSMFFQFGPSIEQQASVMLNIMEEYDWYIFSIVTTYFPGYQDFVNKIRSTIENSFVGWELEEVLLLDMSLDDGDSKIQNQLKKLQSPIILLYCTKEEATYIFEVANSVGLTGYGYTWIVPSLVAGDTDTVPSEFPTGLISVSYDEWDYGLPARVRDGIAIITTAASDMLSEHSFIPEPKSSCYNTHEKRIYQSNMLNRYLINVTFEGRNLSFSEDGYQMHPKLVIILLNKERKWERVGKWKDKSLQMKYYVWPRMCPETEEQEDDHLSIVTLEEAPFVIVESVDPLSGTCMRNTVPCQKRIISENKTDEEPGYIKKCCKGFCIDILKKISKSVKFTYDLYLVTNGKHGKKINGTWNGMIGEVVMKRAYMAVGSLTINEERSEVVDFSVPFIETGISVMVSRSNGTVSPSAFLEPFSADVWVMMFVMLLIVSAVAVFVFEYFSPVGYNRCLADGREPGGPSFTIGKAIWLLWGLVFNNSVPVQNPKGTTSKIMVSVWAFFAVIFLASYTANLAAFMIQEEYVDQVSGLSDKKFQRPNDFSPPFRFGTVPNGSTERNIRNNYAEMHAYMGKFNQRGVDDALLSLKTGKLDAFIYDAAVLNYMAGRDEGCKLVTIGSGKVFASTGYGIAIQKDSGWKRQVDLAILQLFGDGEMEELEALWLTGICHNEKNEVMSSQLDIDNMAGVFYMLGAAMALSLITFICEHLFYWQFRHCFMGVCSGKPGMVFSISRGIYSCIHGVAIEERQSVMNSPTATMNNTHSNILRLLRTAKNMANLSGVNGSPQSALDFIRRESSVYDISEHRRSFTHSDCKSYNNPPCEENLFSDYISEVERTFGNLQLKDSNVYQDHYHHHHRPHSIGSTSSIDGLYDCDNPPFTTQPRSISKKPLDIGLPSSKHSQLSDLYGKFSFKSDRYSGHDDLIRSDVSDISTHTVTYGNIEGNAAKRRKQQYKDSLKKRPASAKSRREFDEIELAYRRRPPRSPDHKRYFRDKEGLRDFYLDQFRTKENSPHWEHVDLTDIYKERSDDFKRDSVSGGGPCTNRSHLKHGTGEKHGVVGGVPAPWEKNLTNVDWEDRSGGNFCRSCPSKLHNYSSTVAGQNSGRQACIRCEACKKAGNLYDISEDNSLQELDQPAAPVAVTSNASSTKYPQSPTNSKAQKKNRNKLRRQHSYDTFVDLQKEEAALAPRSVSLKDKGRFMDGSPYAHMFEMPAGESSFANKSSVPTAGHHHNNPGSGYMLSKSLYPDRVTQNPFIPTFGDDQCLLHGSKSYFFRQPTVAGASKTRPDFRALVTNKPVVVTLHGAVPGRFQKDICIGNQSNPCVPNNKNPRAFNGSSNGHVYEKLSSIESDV
A short description of data set [8]: Octanol-buffer partition coefficient, log D of the compound at pH 7.4. In kind it is physicochemical.
The nature of data set [9]: Lipophilicity, log P of the compound. It counts as physicochemical. As to conditions: octanol/water.
The target in data set [10] is Glutamate receptor ionotropic, NMDA 2B (Rattus norvegicus) (UniProt Q00960). As to the kind of experiment: Binding affinity to NR2B receptor in rat cerebral cortex at 0.09 to 0.14 nM after 30 mins by autoradiography in presence of Ro-256981 relative to control. In kind it is tissue-based. As to conditions: tested as the 125I-labelled form. In outline: as §1
Sequence of Glutamate receptor ionotropic, NMDA 2B (Rattus norvegicus) (Q00960 27-1482 limits assumed): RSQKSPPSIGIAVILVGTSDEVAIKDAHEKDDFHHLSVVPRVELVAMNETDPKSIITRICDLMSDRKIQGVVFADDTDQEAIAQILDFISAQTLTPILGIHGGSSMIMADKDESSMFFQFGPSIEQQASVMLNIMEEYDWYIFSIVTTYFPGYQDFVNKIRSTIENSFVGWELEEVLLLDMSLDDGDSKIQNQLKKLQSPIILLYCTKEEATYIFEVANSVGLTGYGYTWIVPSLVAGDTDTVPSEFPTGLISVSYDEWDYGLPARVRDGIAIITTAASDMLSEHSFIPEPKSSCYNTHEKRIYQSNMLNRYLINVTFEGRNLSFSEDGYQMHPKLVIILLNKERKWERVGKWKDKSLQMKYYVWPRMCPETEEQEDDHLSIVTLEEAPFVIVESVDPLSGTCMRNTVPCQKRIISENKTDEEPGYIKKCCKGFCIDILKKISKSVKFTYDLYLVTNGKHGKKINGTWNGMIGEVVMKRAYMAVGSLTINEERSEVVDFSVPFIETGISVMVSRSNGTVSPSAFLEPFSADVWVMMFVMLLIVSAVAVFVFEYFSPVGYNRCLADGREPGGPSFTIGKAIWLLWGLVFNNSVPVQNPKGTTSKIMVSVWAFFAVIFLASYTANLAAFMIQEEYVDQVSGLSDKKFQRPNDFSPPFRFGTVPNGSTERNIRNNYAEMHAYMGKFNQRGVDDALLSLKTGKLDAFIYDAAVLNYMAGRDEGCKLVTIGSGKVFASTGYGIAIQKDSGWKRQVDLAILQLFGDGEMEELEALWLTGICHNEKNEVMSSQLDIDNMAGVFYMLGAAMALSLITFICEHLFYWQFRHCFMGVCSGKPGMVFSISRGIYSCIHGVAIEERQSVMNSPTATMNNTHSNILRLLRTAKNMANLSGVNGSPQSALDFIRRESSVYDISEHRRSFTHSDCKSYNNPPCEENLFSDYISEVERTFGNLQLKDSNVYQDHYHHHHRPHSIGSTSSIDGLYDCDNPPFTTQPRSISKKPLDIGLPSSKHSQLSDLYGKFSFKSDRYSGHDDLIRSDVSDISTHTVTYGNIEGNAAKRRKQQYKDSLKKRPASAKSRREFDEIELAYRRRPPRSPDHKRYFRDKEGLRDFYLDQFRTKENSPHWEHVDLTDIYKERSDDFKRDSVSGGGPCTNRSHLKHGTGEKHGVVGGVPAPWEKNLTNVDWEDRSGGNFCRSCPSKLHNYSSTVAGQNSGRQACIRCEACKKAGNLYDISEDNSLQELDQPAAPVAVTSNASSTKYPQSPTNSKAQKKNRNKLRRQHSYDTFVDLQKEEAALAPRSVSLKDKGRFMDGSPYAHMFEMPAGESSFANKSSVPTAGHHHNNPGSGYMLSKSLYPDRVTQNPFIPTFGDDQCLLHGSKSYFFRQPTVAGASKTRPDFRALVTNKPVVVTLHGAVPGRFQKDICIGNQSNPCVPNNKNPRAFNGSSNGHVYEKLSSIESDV
The target is the same in data set [11]. As to the kind of experiment: Binding affinity to NR2B receptor in rat hippocampus at 0.09 to 0.14 nM after 30 mins by autoradiography in presence of Ro-256981 relative to control. As to conditions: tested as the 125I-labelled form. It counts as tissue-based. An outline of the steps: as §1
Data set [12] shares this target. As to the kind of experiment: Binding affinity to NR2B receptor in rat cerebellum at 0.09 to 0.14 nM after 30 mins by autoradiography in presence of Ro-256981 relative to control. In kind it is tissue-based. As to conditions: tested as the 125I-labelled form. In outline:
as §1

As a reminder, the Ki is the equilibrium dissociation constant of an inhibitor or competing ligand from its target. The low end stands for higher affinity, the high end for lower affinity. In general, logD refers to the decadic logarithm of the distribution of all forms, ionised or not, between an organic phase and buffer at a given pH. One may read the logP as a log measure of how a compound divides between an organic and an aqueous phase. Lower therefore signals a more hydrophilic compound.

Take `CS(=O)(=O)Nc1ccc2nc(CN3CCC(Cc4ccc(I)cc4)CC3)[nH]c2c1`: the Activity in data set [1] is 92.8%; in data set [2], 95.5%; in [3], 97%; in data set [4], 93%; in data set [5], 108%; in data set [6], 104%. The Activity was found to be 58.1% in data set [10], 59% in data set [11] and 89.3% in [12]. The compound further returned a Ki in data set [7] of 5.75 nM. This compound also showed a logD in [8] of 3.54. This compound also yielded a logP in data set [9] of 3.54.
